Assay results taken from ChEMBL document CHEMBL2062518, “Total synthesis and biological evaluation of transvalencin Z” (J Nat Prod, 2012).

Columns and labels:
[1] = test system: Staphylococcus aureus; assay: Antimicrobial activity against methicillin-susceptible Staphylococcus aureus clinical isolate IDRL 8545 after 24 to 48 hrs; type: functional
Procedure, shortened: (§1)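 Broth microdilution at 37 °C. Glycerol stocks streaked on 1.5% agar for 24 h. Single colonies grown in broth to OD600 1.0: trypticase soy for E. coli, P. aeruginosa and S. aureus; nutrient broth for A. baumannii and K. pneumoniae; brain heart infusion for E. faecalis. Diluted to OD600 0.003 with compound dilutions from DMSO stocks. OD600 read at 24 and 48 h, 690 nm background subtracted, normalized to DMSO control; MIC99.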

[2] = test system: Mycolicibacterium smegmatis; assay: Antimicrobial activity against Mycobacterium smegmatis MC24517 after 24 to 48 hrs; type: functional
Procedure, shortened: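 Grown from glycerol stock on nutrient agar (1.5%) at 37 °C for 24 h, with Tyloxapol added to prevent clumping. Colonies were grown in nutrient broth to OD600 1.0, diluted to OD600 0.003 and incubated with compound dilutions (1% DMSO stocks). OD600 was read at 24 and 48 h, corrected for 690 nm background and standardised to DMSO controls.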

[3] = test system: Escherichia coli; assay: Antimicrobial activity against Escherichia coli ATCC 25922 after 24 to 48 hrs; type: functional; procedure, shortened: as §1
[4] = test system: Bacillus subtilis; assay: Antimicrobial activity against Bacillus subtilis ATCC 6633 after 24 to 48 hrs; type: functional
[5] = test system: Staphylococcus aureus; assay: Antimicrobial activity against methicillin-resistant Staphylococcus aureus ATCC 43300 after 24 to 48 hrs; type: functional
Procedure, shortened: (§2)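 Streaked from glycerol stock onto trypticase soy agar, 37 °C, 24 h. Single colonies were grown in trypticase soy broth to OD600 1.0 and diluted to OD600 0.003. Cells were incubated with compound at varying concentrations (1% DMSO stocks). Absorbance was read at 600 nm at 24 and 48 h, minus 690 nm background and relative to DMSO controls.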

[6] = test system: Pseudomonas aeruginosa; assay: Antimicrobial activity against Pseudomonas aeruginosa ATCC 27853 after 24 to 48 hrs; type: functional; procedure, shortened: as §1
[7] = test system: Mycolicibacterium smegmatis; assay: Antimicrobial activity against Mycobacterium smegmatis ATCC 607 after 24 to 48 hrs; type: functional
Procedure, shortened: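 M. smegmatis streaked from glycerol stock onto nutrient agar (1.5%), then grown at 37 °C in nutrient broth with Tyloxapol added to prevent clumping, to OD600 1.0. Diluted to OD600 0.003 and exposed to compound dilutions from DMSO stocks. Absorbance at 600 nm read at 24 and 48 h, 690 nm background subtracted, normalized to DMSO controls; MIC99.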

[8] = test system: Acinetobacter baumannii; assay: Antimicrobial activity against Acinetobacter baumannii ATCC 19606 after 24 to 48 hrs; type: functional; conditions: ATCC 19606 = CIP 70.34 = JCM 6841; procedure, shortened: as §1
[9] = test system: Mycobacterium tuberculosis; assay: Antimicrobial activity against Mycobacterium tuberculosis H37Rv after 24 to 48 hrs; type: functional
[10] = test system: Staphylococcus aureus; assay: Antimicrobial activity against methicillin-resistant Staphylococcus aureus clinical isolate IDRL 6169 after 24 to 48 hrs; type: functional; procedure, shortened: as §2
[11] = test system: Candida albicans; assay: Antifungal activity against Candida albicans ATCC 10231 after 24 to 48 hrs; type: functional
Procedure, shortened: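 C. albicans streaked from glycerol stock onto YM agar and grown at 30 °C for 24 h. A single colony was grown in YM broth to OD600 1.0, diluted to OD600 0.003 and incubated with compound dilutions from DMSO stocks. Read at 600 nm at 24 and 48 h, 690 nm background subtracted, normalized to DMSO controls; MIC99.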

[12] = test system: Klebsiella pneumoniae; assay: Antimicrobial activity against Klebsiella pneumoniae ATCC 13883 after 24 to 48 hrs; type: functional; procedure, shortened: as §1
[13] = Cytotoxicity against african green monkey Vero cells after 72 hrs by MTT assay; type: cell-based; conditions: chlorocebus sabaeus, read-out: MIC50
Procedure, shortened: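 Vero cells (ATCC CCL-81) in MEM with 10% FBS, 1% PennStrep and 1% Glutamax, seeded at 3.0 × 10^4 cells/well and left to adhere overnight. Compound in DMSO added to final 100 to 0.16 μM, in triplicate, for 72 h at 37 °C, 4.5% CO2. MTT 1.0 mg/mL in phenol red-free RPMI for 3 h, formazan dissolved in isopropanol. A570 minus A690 gave % viability vs DMSO control; dose-response curves gave 50% growth-inhibitory concentration.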

[14] = test system: Enterococcus faecalis; assay: Antimicrobial activity against Enterococcus faecalis ATCC 51299 after 24 to 48 hrs; type: functional; procedure, shortened: as §1

O=CNCCCC[C@H](NC(=O)[C@@H]1COC(c2ccccc2O)=N1)C(=O)O
MIC99 [1]: > 100 µM
MIC99 [2]: > 100 µM
MIC99 [3]: > 100 µM
MIC99 [4]: > 100 µM
MIC99 [5]: > 100 µM
MIC99 [6]: > 100 µM
MIC99 [7]: > 100 µM
MIC99 [8]: > 100 µM
MIC99 [9]: > 200 µM
MIC99 [10]: > 100 µM
MIC99 [11]: > 100 µM
MIC99 [12]: > 100 µM
CC50 at 72 h [13]: 164 µM
MIC99 [14]: > 100 µM

O=CNCCCCC(NC(=O)C1COC(c2ccccc2O)=N1)C(=O)O (stereo unspecified) [TRANSVALENCIN Z]
MIC99 [3]: > 64 µg/mL
MIC99 [4]: 16 µg/mL
MIC99 [5]: 1 µg/mL
MIC99 [7]: 0.125 µg/mL
MIC99 [11]: > 64 µg/mL

O=CNCCCC[C@@H](NC(=O)[C@@H]1COC(c2ccccc2O)=N1)C(=O)O
MIC99 [1]: > 100 µM
MIC99 [2]: > 100 µM
MIC99 [3]: > 100 µM
MIC99 [4]: > 100 µM
MIC99 [5]: > 100 µM
MIC99 [6]: > 100 µM
MIC99 [7]: > 100 µM
MIC99 [8]: > 100 µM
MIC99 [9]: > 200 µM
MIC99 [10]: > 100 µM
MIC99 [11]: > 100 µM
MIC99 [12]: > 100 µM
CC50 at 72 h [13]: 154 µM
MIC99 [14]: > 100 µM

O=CNCCCC[C@H](NC(=O)[C@H]1COC(c2ccccc2O)=N1)C(=O)O
MIC99 [1]: > 100 µM
MIC99 [2]: > 100 µM
MIC99 [3]: > 100 µM
MIC99 [4]: > 100 µM
MIC99 [5]: > 100 µM
MIC99 [6]: > 100 µM
MIC99 [7]: > 100 µM
MIC99 [8]: > 100 µM
MIC99 [9]: > 200 µM
MIC99 [10]: > 100 µM
MIC99 [11]: > 100 µM
MIC99 [12]: > 100 µM
CC50 at 72 h [13]: > 200 µM
MIC99 [14]: > 100 µM

O=CNCCCC[C@@H](NC(=O)[C@H]1COC(c2ccccc2O)=N1)C(=O)O
MIC99 [1]: > 100 µM
MIC99 [2]: > 100 µM
MIC99 [3]: > 100 µM
MIC99 [4]: > 100 µM
MIC99 [5]: > 100 µM
MIC99 [6]: > 100 µM
MIC99 [7]: > 100 µM
MIC99 [8]: > 100 µM
MIC99 [9]: > 200 µM
MIC99 [10]: > 100 µM
MIC99 [11]: > 100 µM
MIC99 [12]: > 100 µM
CC50 at 72 h [13]: > 200 µM
MIC99 [14]: > 100 µM
